Laboratory results as given in ChEMBL document CHEMBL4732208, “Discovery of novel N-alkylcytidines as promising antimicrobial agents” (Eur J Med Chem, 2021).
In brackets after ≈: the same amount, converted by molar mass. Activity calls are given as the source filed them. The calls are words filed in the database; no cut-off is given here.

Tests used:
[1] = Cytotoxicity against human A549 cells by MTT assay; format: cell-based
In short: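 Adherent A549 cells passaged in DMEM with 10% fetal calf serum and 2 mM glutamine, at 37 °C, 5% CO2, 90% humidity. MTT test. CC50 is the concentration that inhibits culture growth by 50%.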

[2] = system: Mycolicibacterium smegmatis; assay: Antibacterial activity against Mycobacterium smegmatis mc2155; format: functional
In short: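 Strains were grown in modified Gause's nutrient medium N 2 at 10⁶ cells/ml. The compound was dissolved in 50% aqueous methanol and added at 10 volume percent of the medium. Controls were untreated cultures, medium with the solvent mixture, and clinical antibiotics.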

Staphylococcus aureus [3] = assay: Antibacterial activity against Staphylococcus aureus FDA 209 P; format: functional
In short: (§1)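 Strains grown in modified Gause's nutrient medium N 2, inoculum 10⁶ cells/ml. Test compound dissolved in 50% aqueous methanol, added at ten volume percent of the medium. Growth controls: medium without additions, medium with solvent mixture, and clinical antibiotics (amikacin, ciprofloxacin, isoniazid, rifampicin, oxacillin, vancomycin).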

Staphylococcus aureus [4] = assay: Antibacterial activity against Staphylococcus aureus INA 00761; format: functional; in short: as §1
[5] = system: Leuconostoc mesenteroides; assay: Antibacterial activity against Leuconostoc mesenteroides VKPM B-4177; format: functional; in short: as §1
Micrococcus luteus = assay: Antibacterial activity against Micrococcus luteus NCTC 8340; format: functional; in short: as §1
Bacillus subtilis = assay: Antibacterial activity against Bacillus subtilis ATCC 6633; format: functional; in short: as §1
[6] = system: Mycolicibacterium smegmatis; assay: Antibacterial activity against Mycobacterium smegmatis VKPM Ac-1339; format: functional; in short: as §1
Aspergillus creber = assay: Antifungal activity against Aspergillus-creber SRX7729180 STG-57 assessed as reduction in fungal growth at 0.1 to 3.5 mM measured for 24 days by drop dilution assay relative to control; format: functional; conditions: dose 0.1-3.5 mM, time 24.0 day
In short: (§2)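 Drop-dilution method. Suspension plated on CDA with or without compound (screening range 0.1–3.5 mM); 5-fluorocytosine positive control. Incubated at 26 °C. Inhibition % = (Dc−Dt)/Dc × 100 from colony diameters; triplicate, repeated at least twice.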

[7] = system: Cladosporium halotolerans; assay: Antifungal activity against Cladosporium-halotolerans SRX7729178 STG-52B assessed as reduction in fungal growth at 0.1 to 3.5 mM measured for 24 days by drop dilution assay relative to control; format: functional; conditions: dose 0.1-3.5 mM, time 24.0 day; in short: as §2
Alternaria chartarum = assay: Antifungal activity against Ulocladium chartarum SRX7729176 STG-36 assessed as reduction in fungal growth at 0.1 to 3.5 mM measured for 24 days by drop dilution assay relative to control; format: functional; conditions: dose 0.1-3.5 mM, time 24.0 day; in short: as §2
Aspergillus versicolor [8] = assay: Antifungal activity against Aspergillus versicolor SRX7729174 STG-25G assessed as reduction in fungal growth at 0.1 to 3.5 mM measured for 24 days by drop dilution assay relative to control; format: functional; conditions: dose 0.1-3.5 mM, time 24.0 day; in short: as §2
[9] = system: Cladosporium parahalotolerans; assay: Antifungal activity against Cladosporium-parahalotolerans SRX7729188 STG-93B assessed as reduction in fungal growth at 0.1 to 3.5 mM measured for 24 days by drop dilution assay relative to control; format: functional; conditions: dose 0.1-3.5 mM, time 24.0 day; in short: as §2
Aspergillus = assay: Antifungal activity against Aspergillus SRX7729186 STG-93W assessed as reduction in fungal growth at 0.1 to 3.5 mM measured for 24 days by drop dilution assay relative to control; format: functional; conditions: dose 0.1-3.5 mM, time 24.0 day; in short: as §2
Microascus paisii = assay: Antifungal activity against Microascus-paisii SRX7729192 STG-103 assessed as reduction in fungal growth at 0.1 to 3.5 mM measured for 24 days by drop dilution assay relative to control; format: functional; conditions: dose 0.1-3.5 mM, time 24.0 day; in short: as §2
Aspergillus amoenus = assay: Antifungal activity against Aspergillus-amoenus SRX7729194 STG-106 assessed as reduction in fungal growth at 0.1 to 3.5 mM measured for 24 days by drop dilution assay relative to control; format: functional; conditions: dose 0.1-3.5 mM, time 24.0 day; in short: as §2
Aspergillus versicolor [10] = assay: Antifungal activity against Aspergillus versicolor SRX7729182 STG-25G assessed as reduction in fungal growth at 0.1 to 3.5 mM measured for 24 days by drop dilution assay relative to control; format: functional; conditions: dose 0.1-3.5 mM, time 24.0 day; in short: as §2
[11] = system: Simplicillium lamellicola; assay: Antifungal activity against Simplicilium-lamellicola SRX772919 STG-96 assessed as reduction in fungal growth at 0.1 to 3.5 mM measured for 24 days by drop dilution assay relative to control; format: functional; conditions: dose 0.1-3.5 mM, time 24.0 day; in short: as §2
[12] = Aqueous solubility of compound; format: physicochemical; conditions: buffer
[13] = Chemical stability of compound in pH 7.5 at 5 mg measured after 7 days by TLC analysis; format: physicochemical; conditions: pH 7.5, 168 h, time 7 day
In short: (§3)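 Compound incubated at 37 °C in 0.2 M glycine/HCl (pH 2.2), 0.1 M potassium phosphate (pH 7.5) or 0.2 M glycine/NaOH (pH 9.0). Followed for 24 h and up to over a week.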

[14] = Chemical stability of compound in pH 9 at 5 mg measured after 24 hrs by TLC analysis; format: physicochemical; conditions: pH 9, 24 h; in short: as §3
[15] = Metabolic stability in human serum assessed as half life at 100 mM measured for 24 hrs by HPLC/TLC analysis; format: ADME, cell-free
[16] = Chemical stability of compound in pH 2.2 at 5 mg measured after 7 days by TLC analysis; format: physicochemical; conditions: pH 2.2, 168 h, time 7 day; in short: as §3

| SMILES | CC50 [1] [µM] | MIC [2] [µM] | MIC (Staphylococcus aureus [3]) [µM] | MIC (Staphylococcus aureus [4]) [µM] | MIC [5] [µM] | MIC (Micrococcus luteus) [µM] | MIC (Bacillus subtilis) [µM] | MIC [6] [µM] | inhibition (Aspergillus creber) | inhibition [7] | inhibition (Alternaria chartarum) | inhibition (Aspergillus versicolor [8]) | inhibition [9] | inhibition (Aspergillus) | inhibition (Microascus paisii) | inhibition (Aspergillus amoenus) | inhibition (Aspergillus versicolor [10]) | inhibition [11] | further results |
| --- | --- | --- | --- | --- | --- | --- | --- | --- | --- | --- | --- | --- | --- | --- | --- | --- | --- | --- | --- |
| COCCOCCOCCNc1nc(=O)n([C@H]2C[C@H](O)[C@@H](CO)O2)cc1C | 90 | > 200 | > 200 | > 200 | > 200 | > 200 | > 200 | > 200 | – | – | – | – | – | – | – | – | – | – | – |
| CCCCCCCCNc1nc(=O)n([C@H]2C[C@H](O)[C@@H](CO)O2)cc1C | 90 | > 200 | > 200 | > 200 | > 200 | > 200 | > 200 | > 200 | Active | Active | Active | Active | Active | Active | Active | Active | Active | Active | – |
| NCC[C@H](O)C(=O)N[C@@H]1C[C@H](N)[C@@H](O[C@H]2O[C@H](CN)[C@@H](O)[C@H](O)[C@H]2O)[C@H](O)[C@H]1O[C@H]1O[C@H](CO)[C@@H](O)[C@H](N)[C@H]1O [AMIKACIN] | – | 50 (≈ 29.3 µg/mL) | 3.4 (≈ 1.99 µg/mL) | 5 (≈ 2.93 µg/mL) | – | 1 (≈ 0.586 µg/mL) | 7 (≈ 4.1 µg/mL) | 29 (≈ 17 µg/mL) | – | – | – | – | – | – | – | – | – | – | – |
| CCCCCCCCCCCCNc1ccn([C@H]2C[C@H](O)[C@@H](CO)O2)c(=O)n1 | 100 | 70 (≈ 27.7 µg/mL) | 70 (≈ 27.7 µg/mL) | 70 (≈ 27.7 µg/mL) | 70 (≈ 27.7 µg/mL) | 70 (≈ 27.7 µg/mL) | 70 (≈ 27.7 µg/mL) | 70 (≈ 27.7 µg/mL) | – | – | – | – | – | – | – | – | – | – | – |
| Nc1nc(=O)[nH]cc1F | – | – | – | – | – | – | – | – | Active | Active | Active | Active | Active | Active | Active | Active | Active | Active | – |
| CCCCCCCCCCCCCCNc1ccn([C@H]2C[C@H](O)[C@@H](CO)O2)c(=O)n1 | 90 | > 200 | > 200 | > 200 | > 200 | > 200 | > 200 | > 200 | – | – | – | – | – | – | – | – | – | – | – |
| CCCCCCCCNc1ccn([C@H]2C[C@H](O)[C@@H](CO)O2)c(=O)n1 | 90 | > 200 | > 200 | > 200 | > 200 | > 200 | > 200 | > 200 | – | – | – | – | – | – | – | – | – | – | – |
| CCCCCCCCCCNc1nc(=O)n([C@H]2C[C@H](O)[C@@H](CO)O2)cc1C | 156 | 50 (≈ 19.1 µg/mL) | 50 (≈ 19.1 µg/mL) | 50 (≈ 19.1 µg/mL) | 50 (≈ 19.1 µg/mL) | 50 (≈ 19.1 µg/mL) | 50 (≈ 19.1 µg/mL) | 50 (≈ 19.1 µg/mL) | inactive | inactive | inactive | inactive | inactive | inactive | inactive | inactive | inactive | inactive | – |
| CCCCCCCCCCCCNc1nc(=O)n([C@H]2C[C@H](OC(=O)OCCOCCOCCO)[C@@H](CO)O2)cc1C | 90 | 68 (≈ 39.8 µg/mL) | 50 (≈ 29.3 µg/mL) | 50 (≈ 29.3 µg/mL) | 68 (≈ 39.8 µg/mL) | 50 (≈ 29.3 µg/mL) | 68 (≈ 39.8 µg/mL) | 68 (≈ 39.8 µg/mL) | – | – | – | – | – | – | – | – | – | – | solubility [12]: Soluble; Stabilty [13]: Stable; Stabilty [14]: Stable; half-life [15]: ≥ 24 h; Stabilty [16]: Stable |
| CCCCCCCCCCNc1ccn([C@@H]2O[C@H](CO)[C@@H](O)[C@H]2O)c(=O)n1 | 90 | > 200 | > 200 | > 200 | > 200 | > 200 | > 200 | > 200 | – | – | – | – | – | – | – | – | – | – | – |
